Assay [1] in a line: inhibitors of TNFa-induced NFkB p65 translocation, primary screen, imaging, HUVEC, MLSMR starter and 10KST1 sets (AID 438;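 active = inhibition above 20% together with a positive visual image hit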;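 note: compound added about 3h40 before a 20 min TNFalpha stimulation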;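 for inhibition: signal is the nuclear over cytoplasmic p65 intensity ratio per well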). As to conditions: HUVEC TNFa-induced p65 nuclear translocation; cell count: measured here: nuclei count (cytotoxicity indicator), at 2.08 µM; inhibition: at 2 µM, stronger effect = higher value, 0% TNFa-plus-vehicle, 100% no-TNFa wells.
Assay [2] can be described thus: inhibitors of mutant huntingtin aggregation, primary screen, imaging, exon1htt(103Q)mCFP cells, high-content imaging (AID 483;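 active = visual image review flags a hit and inhibition of aggregation exceeds 20%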;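 note: compound exposure lasted 3 days before fixation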;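 for nuclei count: percent of the per-plate median nuclei count of sample wells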). Conditions: exon1htt(103Q)mCFP cell line, aggregate imaging, at 2 µM; inhibition of aggregation: stronger effect = higher value; nuclei count: measured here: cell count, toxicity.
Assay [3] is described as follows: inhibitors of E-selectin induction by TNFa, primary screen, imaging, HUVEC, immunofluorescence, MLSMR starter and 10KST1 sets (AID 487;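 active = visually confirmed hit in the image check and inhibition above 20%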;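 for inhibition: signal is fraction of cell area covered by stained E-selectin grains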;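 for nuclei count: 100% = median nuclei count of all wells on the same plate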). As to conditions: HUVEC TNFalpha-induced E-selectin immunofluorescence imaging, at 2 µM; inhibition: stronger effect = higher value; nuclei count: measured here: cell number, toxicity.
Assay [4] deals with Voltage-gated potassium channel subunit beta-2 (Rattus norvegicus) (UniProt P62483). The assay is described as follows: KvBeta enzyme negative modulators, primary screen, biochemical, NADPH fluorescence (AID 622;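 active = fluorescence slope higher than the sample average by over 3 SD, cut at about -0.22 in these data, passing the limit was not always enough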;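 note: slope of raw intensity against log time taken from 70 to 1610 s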). Conditions: recombinant KvBeta, 4-cyanobenzaldehyde reduction, at 10 µM, stronger effect = higher value.
Voltage-gated potassium channel subunit beta-2 (Rattus norvegicus), sequence (P62483 whole entry, looked up): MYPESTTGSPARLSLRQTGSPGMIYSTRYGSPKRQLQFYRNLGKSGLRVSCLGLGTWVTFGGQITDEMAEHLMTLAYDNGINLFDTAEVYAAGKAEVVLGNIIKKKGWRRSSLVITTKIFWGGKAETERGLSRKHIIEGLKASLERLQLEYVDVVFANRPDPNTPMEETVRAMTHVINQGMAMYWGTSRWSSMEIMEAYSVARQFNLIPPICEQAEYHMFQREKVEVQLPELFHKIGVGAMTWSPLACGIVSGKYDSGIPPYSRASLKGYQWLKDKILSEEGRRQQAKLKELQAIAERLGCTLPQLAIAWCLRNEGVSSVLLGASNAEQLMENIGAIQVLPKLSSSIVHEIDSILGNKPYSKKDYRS
The target is the same in assay [5]. In words: KvBeta positive modulators, primary screen, biochemical, NADPH fluorescence (AID 623).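 Note: fluorescence intensity change per second fitted from 20 to 320 s.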 Conditions: Recombinant KvBeta, NADPH fluorescence decrease slope, 10 min; at 10 µM; stronger effect = lower value.
Assay [6] deals with Muscarinic acetylcholine receptor M4 (Homo sapiens) (UniProt P08173). The assay is described as follows: compounds altering M4/GIRK thallium flux, either direction, primary screen, M4 allosteric agonist project, cell-based, HEK293 M4/GIRK, BTC-AM (AID 625;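 active = fluorescence slope after compound addition differing from the mean of all tested samples at 99.7% confidence, mostly higher but some lower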;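 note: thallium influx through GIRK channels coupled to M4 in HEK293 cells with BTC-AM dye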). Conditions: at 10 µM, actives lie on both sides. In a few lines:
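Material: M4/GIRK1/GIRK2 stable HEK293 cell line. Medium: pH 7.3 thallium assay buffer. Dosing: single compound concentration, 10 µM final. Schedule: 1 h dye loading, 2 min kinetic read. Measured by: kinetic fluorescence with BTC-AM dye. Read-out: post-addition slope, 15–24 s, of baseline-normalized fluorescence. Benchmarks: carbachol and DMSO controls.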

Assay [7] in a line: inhibitors of Sendai virus-induced IRF3 signaling, primary screen, TLR/RLR signaling modifier project, cell-based, Sendai virus stimulus, luciferase, 10K MLSCN set (AID 602276;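 active = inhibition at or above 50% at 10 µM; inactive = inhibition below 50%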;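 note: firefly luciferase from ISG56 promoter only with Renilla not read in this screen; 0% = Sendai virus plus DMSO and 100% = medium plus DMSO without virus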). Conditions: HEK293 RL24 IRF3 luciferase reporter, at 10 µM, stronger effect = higher value. A general note: In a reporter assay the amount or activity of a reporter protein is the signal.
The nature of assay [8]: inhibitors of poly I:C-induced TLR3 signaling, primary screen, cell-based, poly I:C stimulus, luciferase, 10K MLSCN set (AID 602277;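 active = inhibition of the reporter signal at or above 50%; inactive = inhibition below 50%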). As to conditions: HEK293-TLR3 RL24 IRF3 luciferase reporter, at 10 µM, stronger effect = higher value.

15 compounds from PubChem BioAssay can be followed below.

Calls of active or inactive are those of the source.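 Rule for the calls, unless noted: active = NADPH fluorescence slope more negative than the mean of all samples by about 3 SD, 99.7% confidence; inactive = the rest.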

Muscarinic acetylcholine receptor M4 (Homo sapiens), sequence (P08173 whole entry, looked up): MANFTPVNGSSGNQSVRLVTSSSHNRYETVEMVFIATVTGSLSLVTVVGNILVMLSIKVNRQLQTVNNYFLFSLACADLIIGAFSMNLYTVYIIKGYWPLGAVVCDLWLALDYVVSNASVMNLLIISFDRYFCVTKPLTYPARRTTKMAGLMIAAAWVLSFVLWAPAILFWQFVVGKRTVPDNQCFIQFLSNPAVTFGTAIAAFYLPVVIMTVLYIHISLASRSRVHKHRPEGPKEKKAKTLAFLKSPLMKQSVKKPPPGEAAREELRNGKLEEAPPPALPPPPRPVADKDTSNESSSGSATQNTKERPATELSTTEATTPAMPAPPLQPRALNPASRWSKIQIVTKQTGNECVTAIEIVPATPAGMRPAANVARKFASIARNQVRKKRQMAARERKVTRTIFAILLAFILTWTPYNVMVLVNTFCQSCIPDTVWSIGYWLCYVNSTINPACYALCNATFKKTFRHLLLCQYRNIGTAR

As usually defined, the inhibition is the change of the read-out against control, counted positive when it falls. For `COc1ccc2c(c1OC)C(=O)OC2Nn1cncn1` (stereo not given), the cell count in assay [1] was determined as 334. Moreover, the inhibition in assay [1] was -9.5% (inactive); in assay [3], 1.1% (inactive); in assay [7], 15.9% (inactive); in assay [8] it was 22.6% (inactive). For the same compound, the inhibition of aggregation in assay [2] is -11.1% (inactive). Also, the nuclei count was determined as 113% in assay [2] and 108% in assay [3]. Besides, the fluorescence slope in assay [4] was -0.565 (inactive); in assay [6], 0.00408 (inactive). For the same compound, the NADPH fluorescence slope in assay [5] was 1.7e-05 (inactive).

On to `O=C(CN1C(=O)c2ccccc2C1=O)NCC1COc2ccccc2O1` (stereo not given), for which the cell count in assay [1] is 403. In addition, the inhibition in assay [1] was -0.8% (inactive); in assay [3], 50.3% (inactive); in assay [7] it was -12.5% (inactive); in assay [8] it was -10.2% (inactive). Also, the inhibition of aggregation in assay [2] was 12.6% (inactive). The nuclei count turned out to be 101% in assay [2] and 75.3% in assay [3]. For the same compound, the fluorescence slope in assay [4] was -0.477 (inactive); in assay [6], 0.00703 (inactive). Also, in assay [5], the NADPH fluorescence slope is 9.2e-05 (inactive).

In the case of `CCn1c(=N)n(CC(=O)C23CC4CC(CC(C4)C2)C3)c2ccccc21`, the cell count in assay [1] turned out to be 721. Besides, the inhibition in assay [1] was -26.7% (inactive); in assay [3] it was -45.9% (inactive); in assay [7], 1.98% (inactive); in assay [8] it was 23.3% (inactive). For the same compound, in assay [2], the inhibition of aggregation was -8.2% (inactive). In addition, the nuclei count in assay [2] was 93.6%; in assay [3], 117%. Also, the fluorescence slope in assay [4] was -0.271 (inactive); in assay [6], 0.00365 (inactive). In addition, the NADPH fluorescence slope in assay [5] was -1.5e-05 (inactive).

On to `O=C(CNS(=O)(=O)c1ccc(Br)s1)N1CCN(c2ncccn2)CC1`, for which, in assay [1], the cell count was 352. Also, the inhibition in assay [1] is 2.7% (inactive); in assay [3], -48.3% (inactive); in assay [7], -5.84% (inactive); in assay [8] it was -10.7% (inactive). Further, the inhibition of aggregation in assay [2] was 13.7% (inactive). Moreover, the nuclei count came out at 101% in assay [2] and 86.3% in assay [3]. Also, the fluorescence slope in assay [4] was -0.532 (inactive); in assay [6], 0.00447 (inactive). Besides, the NADPH fluorescence slope in assay [5] was -0.000106 (inactive).

For the compound `O=C(Nc1ccccc1N1CCN(C(=O)c2ccc(Cl)cc2)CC1)c1cc2ccccc2o1`, the cell count in assay [1] is 424. The inhibition in assay [1] was 0% (inactive); in assay [3], -108% (inactive); in assay [7], 1.02% (inactive); in assay [8], 17% (inactive). Besides, in assay [2], the inhibition of aggregation is -5.5% (inactive). Moreover, the nuclei count was determined as 101% in assay [2] and 104% in assay [3]. The fluorescence slope in assay [4] is -0.549 (inactive); in assay [6] it was 0.00626 (inactive). Moreover, in assay [5], the NADPH fluorescence slope is -6.3e-06 (inactive).

For `CC1(C)Cc2noc(N)c2C(C)(C)N1O`, the cell count in assay [1] is 762. The inhibition is -11.6% (inactive) in assay [1], -81.1% (inactive) in assay [3], 13.8% (inactive) in assay [7] and 22.1% (inactive) in assay [8]. For the same compound, in assay [2], the inhibition of aggregation is -36.8% (inactive). Moreover, the nuclei count was determined as 118% in assay [2] and 110% in assay [3]. Moreover, the fluorescence slope is -0.39 (inactive) in assay [4] and 0.00626 (inactive) in assay [6]. Also, the NADPH fluorescence slope in assay [5] is 4.7e-05 (inactive).

`Cc1cc(S(=O)(=O)n2cnc3ccccc32)c(C)cc1Cl`: the cell count in assay [1] is 449. Further, the inhibition in assay [1] was -11.9% (inactive); in assay [3], 8% (inactive); in assay [7] it was 1.42% (inactive); in assay [8], 14.8% (inactive). For the same compound, in assay [2], the inhibition of aggregation is 25.3% (inactive). Moreover, the values for the nuclei count in assay [2] and in assay [3] were 78% and 113%, respectively. For the same compound, the figures for the fluorescence slope in assay [4] and in assay [6] were -0.473 (inactive) and 0.00564 (inactive), respectively. In addition, in assay [5], the NADPH fluorescence slope is 1.7e-06 (inactive).

For the compound `Cc1ccc(C(=O)NC2CC3CCCC(C2)N3C(=O)NC2CCCCC2)cc1` (stereo not given), the cell count in assay [1] was 391. Moreover, the inhibition is -5% (inactive) in assay [1], -32.5% (inactive) in assay [3], -0.377% (inactive) in assay [7] and 9.12% (inactive) in assay [8]. Besides, in assay [2], the inhibition of aggregation was 0.8% (inactive). The nuclei count in assay [2] is 98.7%; in assay [3], 80.8%. Further, the fluorescence slope in assay [4] is -0.559 (inactive); in assay [6], 0.00417 (inactive). Moreover, the NADPH fluorescence slope in assay [5] was 5.4e-08 (inactive).

Turning to `Cc1ccnc(NC(=O)Nc2ccc(F)cc2)c1`, the cell count in assay [1] was found to be 478. For the same compound, the inhibition in assay [1] is 8.1% (inactive); in assay [3] it was -266% (inactive); in assay [7], -59.1% (inactive); in assay [8], -110% (inactive). Besides, the inhibition of aggregation in assay [2] was 9.2% (inactive). The nuclei count in assay [2] stood at 98.7%; in assay [3], 126%. In addition, the fluorescence slope in assay [4] is -0.567 (inactive); in assay [6], 0.0057 (inactive). For the same compound, the NADPH fluorescence slope in assay [5] was -9.3e-06 (inactive).

On to `COC(=O)CN(c1ccc2c(c1)OCO2)S(C)(=O)=O`, for which the cell count in assay [1] stood at 356. Also, the inhibition is -0.3% (inactive) in assay [1], 62.9% (inactive) in assay [3], 8.14% (inactive) in assay [7] and 8.67% (inactive) in assay [8]. The inhibition of aggregation in assay [2] is 17.1% (inactive). The nuclei count in assay [2] was found to be 81.1%; in assay [3], 49.1%. Also, the fluorescence slope was -0.482 (inactive) in assay [4] and 0.00639 (inactive) in assay [6]. For the same compound, the NADPH fluorescence slope in assay [5] is -2.7e-06 (inactive).

Regarding `O=c1[nH]c2c(s1)C(c1ccco1)C1C3CCC(C3)C1S2` (stereo not given), the cell count in assay [1] was 220. For the same compound, the inhibition in assay [1] is 9.2% (inactive); in assay [3] it was -32.2% (inactive); in assay [7], 12.1% (inactive); in assay [8], 26.3% (inactive). In addition, in assay [2], the inhibition of aggregation was 12.3% (inactive). In addition, the nuclei count amounted to 89.5% in assay [2] and 108% in assay [3]. For the same compound, the fluorescence slope in assay [4] is -0.574 (inactive); in assay [6], 0.00506 (inactive). Besides, the NADPH fluorescence slope in assay [5] is -4.2e-05 (inactive).

Regarding `CC1(C)CC(=O)C(C=NCCO)=C(O)C1`, the cell count in assay [1] is 416. The inhibition was -1.8% (inactive) in assay [1], -45.4% (inactive) in assay [3], 21.7% (inactive) in assay [7] and -0.595% (inactive) in assay [8]. Moreover, the inhibition of aggregation in assay [2] is 57% (active). The nuclei count turned out to be 23.4% in assay [2] and 123% in assay [3]. The values for the fluorescence slope in assay [4] and in assay [6] were -0.243 (inactive) and 0.00793 (inactive), respectively. Besides, the NADPH fluorescence slope in assay [5] was -2.1e-05 (inactive).

On to `CNC(=O)c1ccccc1NC(=O)c1c(O)c2c([nH]c1=O)CCCC2`, for which the cell count in assay [1] amounted to 433. In addition, the inhibition in assay [1] was 16.6% (inactive); in assay [3], -19.5% (inactive); in assay [7] it was 4.16% (inactive); in assay [8] it was 16.9% (inactive). Further, the inhibition of aggregation in assay [2] is -9.3% (inactive). The nuclei count in assay [2] stood at 98.8%; in assay [3] it was 108%. Also, the fluorescence slope in assay [4] is -0.47 (inactive); in assay [6] it was 0.00682 (inactive). For the same compound, the NADPH fluorescence slope in assay [5] is -5.8e-05 (inactive).

On to `Cc1ccccc1NC(=O)c1ccccc1`, for which the cell count in assay [1] worked out at 373. Further, the inhibition in assay [1] was 1.7% (inactive); in assay [3] it was -49.6% (inactive); in assay [7] it was 1.39% (inactive); in assay [8], -13% (inactive). The inhibition of aggregation in assay [2] is 13.2% (inactive). Moreover, the nuclei count came to 104% in assay [2] and 110% in assay [3]. Further, the fluorescence slope in assay [4] was -0.469 (inactive); in assay [6] it was 0.00509 (inactive). Moreover, the NADPH fluorescence slope in assay [5] was 2.1e-05 (inactive).

Take `COC(=O)CN(c1ccc(F)cc1)S(=O)(=O)c1ccccc1`: the cell count in assay [1] came to 329. Moreover, the inhibition in assay [1] is 1.8% (inactive); in assay [3], -92.2% (inactive); in assay [7], 6.05% (inactive); in assay [8], -8.76% (inactive). The inhibition of aggregation in assay [2] was -0.2% (inactive). Further, the nuclei count is 86.5% in assay [2] and 95.6% in assay [3]. Moreover, the fluorescence slope in assay [4] was -0.527 (inactive); in assay [6], 0.00367 (inactive). Moreover, in assay [5], the NADPH fluorescence slope was -0.000183 (inactive).
